Reference: ChEMBL document CHEMBL1124174, “Substituted benzamides. 1. Potential nondopaminergic antagonists of chemotherapy-induced nausea and emesis” (J Med Chem, 1988)
Values joined by “and” are separate entries in the source; they are usually repeats but may differ in a detail not shown here. Equal entries are not always repeated.

Tests used:
D(2) dopamine receptor = D(2) dopamine receptor (Rattus norvegicus, UniProt P61169); assay: In vitro antagonistic activity against Dopamine receptor D2 was evaluated for the inhibition of [3H]spiperone binding
D(2) dopamine receptor, sequence (P61169 whole entry): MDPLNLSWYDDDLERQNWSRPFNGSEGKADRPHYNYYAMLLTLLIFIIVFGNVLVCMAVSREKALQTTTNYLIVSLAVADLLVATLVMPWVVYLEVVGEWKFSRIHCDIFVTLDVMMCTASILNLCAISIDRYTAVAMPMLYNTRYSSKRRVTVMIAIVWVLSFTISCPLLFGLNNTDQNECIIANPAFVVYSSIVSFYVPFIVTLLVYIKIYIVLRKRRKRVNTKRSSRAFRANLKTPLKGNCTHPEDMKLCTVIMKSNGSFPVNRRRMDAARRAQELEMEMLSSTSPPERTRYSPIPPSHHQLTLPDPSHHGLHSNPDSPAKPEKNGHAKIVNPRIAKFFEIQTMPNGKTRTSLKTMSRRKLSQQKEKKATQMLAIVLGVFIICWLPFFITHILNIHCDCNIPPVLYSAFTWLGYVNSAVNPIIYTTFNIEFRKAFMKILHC
How it was run: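 Rat striatal membranes were prepared by differential centrifugation in 50 mM Tris pH 7.4 at 4 °C. Membrane protein (10 mg) was incubated 15 min at 37 °C with 0.1 nM [3H]spiperone and varying competitor concentrations. Buffer: 50 mM Tris HCl pH 7.5, 0.1% ascorbic acid, pargyline, 120 mM NaCl, 5 mM KCl, 2 mM CaCl2, 1 mM MgCl2. (+)-Butaclamol defined nonspecific binding. Bound ligand was collected by filtration and scintillation counted. IC50 by log-logit regression.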

[1] = biological target: D(2) dopamine receptor (Canis lupus familiaris) (UniProt Q9GJU1); assay: In vivo antagonism activity against dopamine D2 receptor was measured as emesis in dog when administered subcutaneously; format: functional, organism-based
D(2) dopamine receptor (Canis lupus familiaris), sequence (Q9GJU1 whole entry): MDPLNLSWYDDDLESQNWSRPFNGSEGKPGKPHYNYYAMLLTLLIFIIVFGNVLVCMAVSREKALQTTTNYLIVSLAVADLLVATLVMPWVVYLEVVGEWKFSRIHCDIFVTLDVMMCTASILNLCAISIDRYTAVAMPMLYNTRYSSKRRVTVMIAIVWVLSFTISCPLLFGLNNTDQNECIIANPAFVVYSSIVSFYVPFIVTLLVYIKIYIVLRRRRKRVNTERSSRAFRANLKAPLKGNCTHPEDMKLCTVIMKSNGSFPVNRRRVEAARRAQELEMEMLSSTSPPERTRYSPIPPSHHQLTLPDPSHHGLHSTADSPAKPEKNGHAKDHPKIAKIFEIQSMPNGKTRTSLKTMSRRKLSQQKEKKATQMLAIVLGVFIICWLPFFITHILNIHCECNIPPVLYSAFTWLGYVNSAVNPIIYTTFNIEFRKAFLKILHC

[2] = biological target: D(2) dopamine receptor (Rattus norvegicus) (UniProt P61169); assay: In vivo antagonistic activity against dopamine D2 receptor was measured as catalepsy in rat when administered subcutaneously; format: functional, organism-based
D(2) dopamine receptor (Rattus norvegicus), sequence (P61169 whole entry): as the sequence (P61169 whole entry) above
How it was run: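 Male Long Evans rats (275 g) received graded sc doses in dilute aqueous HCl (pH 4.5-5.5). They were observed 180 min for catalepsy, scored when the animal stayed stationary ≥15 s on a four-cork template.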

Mustela putorius furo [3] = assay: In vivo antagonism of cisplatin-induced emesis in ferret measured as emetic episodes, twice the dose of 3 mg/kg and in 3 ferrets; format: functional
How it was run: (§1)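 Nonfasted castrated male Fitch ferrets (1–1.5 kg) had jugular catheters implanted ≥48 h earlier under anesthesia. Compounds or saline were given iv twice, 5 min before and 90 min after cisplatin (12 mg/kg iv; 12 mg/mL in warm 0.9% saline). Emesis was observed up to 4 h; events within 1 min counted as one episode. Results were given as mean emetic episodes and % protection versus a pooled historical/concurrent control. t test versus saline.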

Mustela putorius furo [4] = assay: In vivo antagonism of cisplatin-induced emesis in ferret measured as percentage protection for twice the dose of 3 mg/kg and in 3 ferrets; format: functional; how it was run: as §1
[5] = biological target: D(2) dopamine receptor (Rattus norvegicus) (UniProt P61169); assay: In vivo antagonism activity against D2 receptor was measured as stereotypy in rat when administered subcutaneously; format: functional, organism-based
How it was run: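 Male Long Evans rats (275 g) were dosed sc in dilute aqueous HCl (pH 4.5-5.5) 30 min before apomorphine (1 mg/kg sc).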

Mustela putorius furo [6] = assay: In vivo antagonism of cisplatin-induced emesis in ferret measured as emetic episodes, twice the dose of 1 mg/kg and in 3 ferrets; format: functional; how it was run: as §1
Mustela putorius furo [7] = assay: In vivo antagonism of cisplatin-induced emesis in ferret measured as percentage protection for twice the dose of 1 mg/kg and in 3 ferrets; format: functional; how it was run: as §1
Canis familiaris [8] = assay: In vivo antagonism of cisplatin-induced emesis in dog measured as emetic episodes, twice the dose of 1 mg/kg in 2 dogs; format: functional, Canis lupus familiaris
How it was run: (§2)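 Nonfasted mature male or female beagles were dosed sc twice, 30 min before and 120 min after cisplatin (3 mg/kg iv; 3 mg/mL in warm 0.9% saline, used immediately). Emesis was observed up to 5 h; events within 2 min counted as one episode. Results were given as mean emetic episodes and % protection versus a dynamic control (historical and concurrent saline means pooled). t test versus saline.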

Canis familiaris [9] = assay: In vivo antagonism of cisplatin-induced emesis in dog measured as percentage protection for twice the dose of 1 mg/kg in 2 dogs; format: functional, Canis lupus familiaris; how it was run: as §2

SMILES | IC50 (D(2) dopamine receptor) [nM] | ED50 [1] [mg/kg] | ED50 [2] [mg/kg] | Emetic episodes (Mustela putorius furo [3]) | Protection (Mustela putorius furo [4]) [%] | ED50 [5] [mg/kg] | Emetic episodes (Mustela putorius furo [6]) | Protection (Mustela putorius furo [7]) [%] | Protection (Mustela putorius furo [7]; 1 mg/kg) | Emetic episodes (Canis familiaris [8]) | Protection (Canis familiaris [9]) [%]
CCN(CC)CCNC(=O)c1cc(Cl)c(N)c2c(C)c(C)oc12 | > 1000 | > 3 | > 40 | 3.3 | 53 | > 40 | – | – | – | – | –
CCN(CC)CCNC(=O)c1cc(Cl)c(N)cc1OCCOCCOC | > 1000 | > 3 | > 40 | 1.7 | 76 | > 40 | 4.3 | 39 | – | – | –
CCN1CCCCCOc2cc(N)c(Cl)cc2C(=O)NCCC1 | 7.7 | > 3 | > 40 | 2.3 | 67 | 10 | – | – | – | – | –
CCN(CC)CCNC(=O)c1cc(Cl)c(N)cc1OCC(O)CO (stereo unspecified) | > 1000 | > 3 | > 40 | 6.3 | 10 | > 40 | – | – | – | – | –
C=CCN1CCCC1CNC(=O)c1cc2nn[nH]c2cc1O (stereo unspecified) | – | > 3 | > 40 | 8 | 0 | > 40 | – | – | – | – | –
CCN(CC)CCNC(=O)c1cc(Cl)c(N)cc1OCC(O)COC (stereo unspecified) | > 1000 | > 3 | > 40 | 3.3 | 54 | > 40 | – | – | – | – | –
C=CCN1CCCC1CNC(=O)c1cc2nn[nH]c2cc1OC(C)C(C)=O (stereo unspecified) | > 1000 | > 3 | > 40 | 5.7 | 21 | > 40 | – | – | – | – | –
C=CCN1CCCC1CNC(=O)c1cc2[nH]nnc2cc1OC (stereo unspecified) [ALIZAPRIDE] | 200 | – | – | – | – | – | – | – | – | – | –
CCN(CC)CCNC(=O)c1cc(Cl)c(N)cc1OCC(C)(C)O | > 1000 | > 3 | > 40 | 1.3 | – | > 40 | 3 | – | 84% and 57% | – | –
CCN(CC)CCN1CCOc2cc(N)c(Cl)cc2C1=O | > 1000 | > 3 | > 40 | – | – | > 40 | 6 | 14 | – | – | –
CCN(CC)CCC[S+]([O-])c1cc(Cl)c(N)cc1OC (stereo unspecified) | > 1000 | > 1 | > 40 | 2 | 70 | > 40 | – | – | – | – | –
C=CCN1CCCC1CNC(=O)c1cc2[nH]nnc2cc1O (stereo unspecified) | > 1000 | – | – | – | – | – | – | – | – | – | –
CCN(CC)CCNC(=O)c1cc(Cl)c(N)cc1OCCO | > 1000 | > 3 | > 40 | 2.3 | 68 | > 40 | – | – | – | 3 | 76
CCN(CC)CCNC(=O)c1cc(Cl)c(N)cc1OC[C@@H](C)O (stereo in doubt; 8e) | – | > 3 | > 40 | – | – | > 40 | – | – | – | – | –
CCN(CC)CCNC(=O)c1cc(Cl)c(N)cc1OCc1cc(C)no1 | > 1000 | > 3 | > 40 | 2 | 72 | > 40 | – | – | – | – | –
CCN(CC)CCNC(=O)c1cc(Cl)c(N)cc1OCC(=O)c1cccs1 | > 1000 | – | > 40 | 0.3 | 95 | > 40 | – | – | – | 3 | 75
CCN(CC)CCNC(=O)c1cc(Cl)c(N)cc1OC(C)C(C)O (stereo in doubt; 8h) | – | > 3 | > 40 | – | – | > 40 | – | – | – | – | –
CCN(CC)CCNC(=O)c1cc(Cl)c(N)cc1OCc1ccccc1 | > 1000 | > 1 | > 40 | – | – | > 40 | – | – | – | – | –
CCN(CC)CCN(C)C(=O)c1cc(Cl)c(N)cc1O.Cl | > 1000 | > 3 | > 40 | 5 | 30 | > 40 | – | – | – | – | –
